Test results published in the M2OR odorant receptor database.

Target: T1, OR5M3 (Homo sapiens) (UniProt Q8NGP4)
T1 sequence (whole entry): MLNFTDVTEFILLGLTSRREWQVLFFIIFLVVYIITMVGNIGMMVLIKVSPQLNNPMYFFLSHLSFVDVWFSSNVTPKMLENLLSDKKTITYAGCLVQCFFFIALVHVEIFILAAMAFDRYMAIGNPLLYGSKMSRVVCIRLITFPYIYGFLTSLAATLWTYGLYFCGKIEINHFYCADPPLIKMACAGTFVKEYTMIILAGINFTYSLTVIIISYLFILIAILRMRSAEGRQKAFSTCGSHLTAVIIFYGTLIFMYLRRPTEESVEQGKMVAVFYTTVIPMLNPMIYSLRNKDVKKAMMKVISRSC
Details: stereoisomer not certain
In short: (§1)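 Whether a receptor–molecule pair is responsive (active) rests on the original authors' judgment that its measured signal was statistically different from baseline. Pairs without that judgment are non-responsive (inactive). Sources used varied assay methods, commonly transient luciferase assays in mammalian cell lines.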

Structure (SMILES)	odorant receptor agonist call;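 also: active if original authors judged signal statistically different from baseline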
CCCCCCCC(=O)[O-].[H+]	inactive
CCCCCCOC(C)=O	inactive
CCC(=O)O	inactive
CCOC(=O)C(C)C	inactive
CCCCCC=O	inactive
O=c1ccc2ccccc2o1	inactive
CCCCCCCC(C)=O	inactive

Target: T2, OR5P3 (Homo sapiens) (UniProt Q8WZ94)
T2 sequence (whole entry): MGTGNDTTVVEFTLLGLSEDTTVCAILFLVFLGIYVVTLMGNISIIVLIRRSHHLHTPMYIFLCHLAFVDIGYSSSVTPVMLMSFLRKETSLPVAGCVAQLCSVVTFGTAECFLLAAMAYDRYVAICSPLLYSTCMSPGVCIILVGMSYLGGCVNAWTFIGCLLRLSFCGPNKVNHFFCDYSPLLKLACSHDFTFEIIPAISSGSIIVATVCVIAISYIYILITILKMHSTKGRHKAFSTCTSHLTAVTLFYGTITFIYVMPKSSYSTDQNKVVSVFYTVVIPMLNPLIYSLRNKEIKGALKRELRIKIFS
Details: stereoisomer not certain
In short: as §1

Structure (SMILES)	odorant receptor agonist call;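 also: active if original authors judged signal statistically different from baseline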
CCCCCCCC(=O)[O-].[H+]	inactive
CCCCCCCCCCO	inactive
CCC(C(=O)O)c1ccccc1 (stereo unspecified)	inactive
CCCCCCCCO	inactive
CCC(=O)C(=O)CC	inactive
CC(=O)OCC=C(C)C	inactive
CCCCOC(=O)C(C)OC(=O)CCC (stereo unspecified)	inactive
CCCCOC=O	inactive
CCCCCC1=C(C)CCC1=O	inactive
O=C(c1ccccc1)c1ccccc1	inactive
CCCCCCOC(C)=O	inactive
CCCC(C)=O	inactive
CCCC(=O)C(C)=O	inactive
CCC(=O)O	inactive
CCOC(=O)C(C)C	inactive
CC(=O)OCc1ccccc1	inactive
CCCCCC(=O)CC	inactive
CCCCCC=O	inactive
CCCCCCCCCS	inactive
C=CCOC(=O)CCCCCC	inactive

Structure (SMILES)	odorant receptor agonist call;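 also: active if original authors judged signal statistically different from baseline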
O=c1ccc2ccccc2o1	active
CCCCCCCCS	inactive
O=C1CCOc2ccccc21	inactive
CCCCC(C)=O	inactive
CCCCCOC(=O)CCCCC	inactive
CCCCCCCCC(=O)O	inactive
CC12CCC(CC1=O)C2(C)C (stereo unspecified)	inactive
C=C(C)C1CCC(C)C(=O)C1 (stereo unspecified)	inactive
CCCCCCCO	active
CCCCCCC(=O)[O-].[H+]	inactive
CCCCC(=O)CC	inactive
c1ccccc1	inactive
O=C1Cc2ccccc2O1	inactive
CCCCCCC(C)=O	inactive
CCCCCCCC(C)=O	inactive
CC(=O)Oc1ccccc1	inactive
CCCCCO	inactive
COc1cc(C(=O)O)ccc1O	inactive
CC(C)=CCCC(C)CCO (stereo unspecified)	inactive
